Sampled rows, rich in hits. Any-hit rate of the full collection: about 2.8%.
Mcl-1 Bim block = inhibitors of Bim peptide binding to Mcl-1, primary screen, biochemical, bead-based flow cytometry, multiplex. Induced myeloid leukemia cell differentiation protein Mcl-1 (Homo sapiens), Q07820. 0.1% of 190,000 active. Bim peptide-Mcl-1 binding. inhibition, % at 10 µM; in the data active = inhibition above about 40%
Target sequence (Q07820 whole entry, looked up): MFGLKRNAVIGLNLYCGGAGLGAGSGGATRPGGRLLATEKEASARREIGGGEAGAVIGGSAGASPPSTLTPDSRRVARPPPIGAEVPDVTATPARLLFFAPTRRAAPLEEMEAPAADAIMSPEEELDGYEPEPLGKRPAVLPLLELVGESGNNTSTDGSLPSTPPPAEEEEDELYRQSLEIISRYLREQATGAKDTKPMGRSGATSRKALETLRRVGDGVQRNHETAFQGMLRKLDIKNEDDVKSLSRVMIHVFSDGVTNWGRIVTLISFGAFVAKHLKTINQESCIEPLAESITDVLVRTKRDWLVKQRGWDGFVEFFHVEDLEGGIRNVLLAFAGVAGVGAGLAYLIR
Arbovirus anti = antivirals against arbovirus infection, primary screen, cell-based, full library, 10K replicate subset. arbovirus infection cell-based antiviral screen. inhibition, % at 10 µM. 0.37% of 200,000 active. AID 1251, 2008; in the data active = inhibition above about 30%
Mcl1 Noxa PPI = Mcl-1/Noxa binding inhibitors, primary screen, biochemical, TR-FRET, 1536-well; Induced myeloid leukemia cell differentiation protein Mcl-1 (Homo sapiens), Q07820; TR-FRET Mcl-1/Noxa peptide binding, 2 h; inhibition, % at 21.7 µM; 1.5% of 220,000 active;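 active = compounds that cut the protein-peptide binding signal by more than 50% relative to plate controls in a single-dose test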;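 note: His-tagged Mcl-1 with rhodamine Noxa BH3 peptide and terbium anti-His antibody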
m-calpain inh = inhibitors of pig calpain II, primary screen, biochemical, fluorogenic peptide substrate, 1536-well. 0.37% of 220,000 active. purified calpain II, 30 min. AID 1236, 2008. inhibition, % at 16 µM;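 active = inhibition above about 50%, limit read from the data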
Mcl1 Bid PPI = Mcl-1/Bid binding inhibitors, primary screen, biochemical, TR-FRET, 1536-well; TR-FRET Mcl-1/Bid-Dy647 peptide binding; Induced myeloid leukemia cell differentiation protein Mcl-1 (Homo sapiens), Q07820; AID 1021, 2008; inhibition, % at 21.7 µM; 0.97% of 220,000 active;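 active = compounds that cut the binding signal by more than half at the single screening dose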;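 note: His-tagged Mcl-1 with europium anti-His antibody binding Bid BH3 peptide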
Calb biofilm kill = clotrimazole potentiators killing C. albicans biofilm, primary screen, 4-compound mixtures. 0.02% of 120,000 active. C. albicans biofilm persisters + clotrimazole, fluorescence viability; primary screen in compound mixtures of four per well. AID 1242, 2008. inhibition, % at 7.6 µM;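 active = inhibition above 30.3% in the primary screen of four-compound pools, then above 30% when the compound was retested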;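 note: compounds exposed to preformed 24 h biofilms for 48 h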
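System: C. albicans CAF4-2 wild-type biofilms; Medium: RPMI/MOPS medium, pH 7.0; Reagent: Clotrimazole, 50 µg/mL; Times: biofilm formation 24 h, compound exposure 48 h, 37 °C; Detection: 2-h Alamar Blue fluorescence, 535/590 nm excitation/emission; Evaluation: percent inhibition of biofilm viability.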
A number is an active result; - = inactive; . = not tested or not shown.

SMILES	Mcl-1 Bim block	Arbovirus anti	Mcl1 Noxa PPI	m-calpain inh	Mcl1 Bid PPI	Calb biofilm kill
Cc1cc([N+](=O)[O-])ccc1NC(=O)C(C)N1CCN(c2ccccn2)CC1 (stereo not drawn)	-	-	-	-	-	-
O=C(CSc1nc2ccccc2c2nc3ccccc3n12)NCc1ccco1	-	-	-	-	86	.
CCOC(=O)C1CCN(S(=O)(=O)c2cc(Br)cc3c2N(C(=O)C2CC2)CC3)CC1	-	-	-	61	-	.
CC1(OC(=O)C2CCCC2)C(=O)C=C2C=C(c3ccsc3)N(C3CC3)C=C2C1=O (stereo not drawn)	.	.	-	-	-	-
Cc1ccc(C(=O)Oc2ccc(-c3nccc(-c4ccccn4)n3)cc2)cc1	-	-	-	-	55	.
O=S(=O)(Cc1cc(Cl)nc(-c2ccncc2)n1)c1ccccc1	-	-	81	-	-	-
CN(C)c1cccc(NC(=O)C2(C)CC2(Cl)Cl)c1 (stereo not drawn)	84	-	-	-	-	-
CNC(=O)NC(=O)COC(=O)c1ccccc1OCc1ccccc1	-	-	54.5	-	-	-
C=C(C)CSc1cc(C)c(C#N)c2nc3ccccc3n12	-	-	-	-	-	-
CC12CCC(C)(c3nc4ccccc4nc31)C2(C)C	-	-	-	-	-	-
COC(=O)c1cccc(OCC(O)Cn2cnc3cc(C)c(C)cc32)c1 (stereo not drawn)	-	-	-	-	-	.
Cc1ccc(CN2CCNC(=O)C2CC(=O)NCCCn2ncc3ccccc32)o1 (stereo not drawn)	-	-	-	-	-	-
Cc1cc(C)c2nc(-c3ccccn3)cc(C(=O)Nc3ccc(S(=O)(=O)Nc4onc(C)c4C)cc3)c2c1	-	-	79	-	-	-
Cc1ccc(NC(=O)Cn2ccc([N+](=O)[O-])n2)cc1C	-	-	-	-	-	-
CC(C)(CO)NCC(O)Cn1cc(C=O)c2ccccc21 (stereo not drawn)	-	-	-	-	-	-
O=C(COC(=O)C12CC3CC(CC(Br)(C3)C1)C2)Nc1cccnc1Cl	-	-	-	-	-	-
O=[N+]([O-])c1ccc(/C=N/n2c(CO)nc3ccccc32)s1	-	-	57.7	-	-	-
Cc1cc(C)n(CC2CC(=O)N(c3ccc(Cl)cc3)C2=O)n1 (stereo not drawn)	.	.	-	-	-	-
COC(=O)c1ccccc1NC(=O)COC(=O)/C=C/c1ccco1	-	-	-	-	94.6	-
Cc1ccc2nc(NC(=O)[C@H](C)N3C(=O)C4CC=CCC4C3=O)sc2c1 (stereo partly drawn)	-	-	-	-	-	-
Cc1ccsc1/C=N/NS(=O)(=O)c1ccc([N+](=O)[O-])cc1	-	-	-	-	-	-
Cc1sc(NC(=O)c2cc(-c3ccc(Cl)cc3)nc3ccccc23)c(C(N)=O)c1C	-	-	77	-	77	.
O=C(/C=C/c1ccco1)Nc1sc2c(c1C(=O)O)CCC2	-	73	-	-	-	.
C/C(=N\NC(=O)c1ccc(CSc2nc(C)cc(C)n2)cc1)c1ccco1	-	-	-	-	-	-
CC(NCc1ccc2c(c1)OCO2)C(=O)NC1CCCc2ccccc21 (stereo not drawn)	-	-	-	-	69	.
SMILES	Mcl-1 Bim block	Arbovirus anti	Mcl1 Noxa PPI	m-calpain inh	Mcl1 Bid PPI	Calb biofilm kill
CCCSc1nc(N)c2c3c(sc2n1)CN(C)CC3	-	-	-	-	-	.
CCCCOc1ccc(Cc2c(Cl)nc(SC)nc2N2CCOCC2)cc1	45	-	-	-	-	-
Cn1c(NC(=O)Cc2ccc(F)cc2)cc(=O)n(C)c1=O	-	-	-	-	65.4	.
CNCCCOc1ccc(C)cc1Br	-	-	-	-	61.1	.
O=C(N/N=C/c1ccc(Cl)c([N+](=O)[O-])c1)c1cc(-c2ccc3c4c(cccc24)CC3)n[nH]1	.	.	64	-	-	-
COc1ccc(NC(=O)C(Cl)=C(Cl)Cl)cn1	-	-	-	-	-	-
COc1cccc(-c2nc(-c3ccc(Br)o3)no2)c1	.	.	-	-	-	-
CC(C)(C)c1nc(SCC(=O)c2ccccc2)c2ccccc2n1	-	-	-	52	-	-
O=[N+]([O-])c1ccc(Oc2ccc(/C=N/O)cc2)nc1	-	-	-	-	-	-
CC(C)COc1ccc(C(=O)Nc2sc3c(c2C(=O)O)CC(C)(C)OC3)cc1	-	61	-	-	-	-
COc1ccc(-c2nc(N)c(C#N)c(-c3cccnc3)c2C)cc1	.	.	-	-	-	-
CC1=CC(=C2C=CC(=O)C=C2)C=C(C)N1C	.	.	-	-	-	-
O=C(CSc1cccc[n+]1[O-])Nc1cc([N+](=O)[O-])ccc1Cl	-	-	-	-	-	-
Cc1c([N+](=O)[O-])c(C/C=N/O)nn1C	.	.	-	-	-	-
O=Cc1ccccc1OCCOc1ccc([N+](=O)[O-])cc1	-	-	-	-	-	-
COc1cccc(N=Nc2c(N)[nH]n3c(=O)cc(-c4ccccc4)nc23)c1	-	-	-	-	56	.
O=C(Nc1sc2c(c1C(=O)O)CCC2)c1ccc(F)cc1	-	42	-	-	-	-
O=C(O)CC/C(=C\c1ccc(Cl)c([N+](=O)[O-])c1)c1nc2ccccc2s1	-	-	-	-	-	-
Cn1c(=O)c2c(nc(OCc3ccc4c(c3)OCO4)n2Cc2ccccc2Cl)n(C)c1=O	-	-	-	-	51	.
C[n+]1cccc(/C=N/NC(=O)CC23CC4CC(CC(C4)C2)C3)c1	.	.	-	-	-	-
CCOC(=O)c1c(NC(=O)CSc2ccccc2C(=O)O)sc(C)c1C	-	33	-	-	-	-
COc1ccc2nc(/C(C#N)=C\c3ccc(Oc4ccc([N+](=O)[O-])cn4)cc3)[nH]c2c1	-	-	72	-	58	-
C=CCN(CC=C)S(=O)(=O)c1ccc2nc(NC(=O)C3CCCO3)sc2c1 (stereo not drawn)	-	-	-	-	-	-
CN(Cc1cccnc1)Cc1cn(Cc2ccccc2)nc1-c1ccc2c(c1)OCO2	-	-	-	-	-	-
COc1cc(CNC(C)C)c(Br)cc1OC1CCCC1	-	-	-	-	-	-
SMILES	Mcl-1 Bim block	Arbovirus anti	Mcl1 Noxa PPI	m-calpain inh	Mcl1 Bid PPI	Calb biofilm kill
CS(=O)(=O)Nc1ccc(C(=O)Nc2ccc(S(=O)(=O)N3CCCC3)cc2)cc1	-	-	-	-	-	-
CN1CCN(C(=S)c2cn(Cc3ccccc3F)c3ccccc23)CC1	-	-	-	-	85.5	-
O=C(Nc1nc(-c2cccs2)cs1)c1ccco1	-	-	-	-	-	-
O=C(/C=C/c1ccco1)Nc1cc(Cl)ccc1C(=O)O	-	41.7	-	-	-	-
COc1cc(/C=N/NC(=O)C(Cc2c[nH]c3ccccc23)NC(=O)OCC(C)C)cc([N+](=O)[O-])c1O (stereo not drawn)	-	-	52	-	-	-
COc1cc(/C=C/C(=O)Nc2nnc(C(C)(C)C)s2)cc(OC)c1OC	-	31.3	-	-	-	-
CSc1nc2ccc(NS(=O)(=O)c3ccc4c(c3)OCCO4)cc2s1	-	31.9	-	-	-	.
Cc1cc2c3ccccc3ncn2n1	.	.	-	-	-	-
